From ChEMBL document CHEMBL4145615, “Indolyl Azaspiroketal Mannich Bases Are Potent Antimycobacterial Agents with Selective Membrane Permeabilizing Effects and in Vivo Activity” (J Med Chem, 2018)
Converted amounts (≈) assume the structure as drawn.

Columns and labels:
[1] = Hemolytic activity against human RBC after 1 hr; format: ADME, cell-based, Erythrocyte; details: red blood cells (erythrocytes)
In short: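 Human red blood cells were exposed to the test compound at a range of concentrations in phosphate-buffered saline for 1 h at 37°C. Hemolysis was referenced to 2% Triton X-100, taken as 100% hemolysis. The value reported is the concentration that lyses 50% of RBCs.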

[2] = Selectivity index, ratio of IC50 for African green monkey Vero E6 cells to MIC50 for Mycobacterium bovis BCG ATCC 35734; format: toxicity, Vero C1008; details: read-out: Selectivity Index
Vero C1008 = experiment: Cytotoxicity against African green monkey Vero E6 cells assessed as cell growth inhibition after 48 hrs by celltitre 96 aqueous one-based assay; details: Chlorocebus sabaeus, Vero C1008, 48 h
[3] = system: Mycobacterium tuberculosis; experiment: Loebicidal activity against nutrient-starved nongrowing Mycobacterium tuberculosis H37Rv ATCC 27294 assessed as 1000 fold reduction in CFU after 7 days; format: functional
In short: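 Mtb H37Rv nutrient-starved, non-growing bacilli prepared from a roller-bottle culture. 1 mL at OD600 = 0.05 exposed to a range of concentrations for 7 days at 37°C, 80 rpm. CFU counted on 7H10 agar. LCC99.9 is the 1000-fold reduction versus drug-free inoculum at time zero.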

[4] = Drug uptake in lungs of CD1 mouse at 25 mg/kg, po administered as single dose measured at 5 hrs post dose by LC/MS-MS analysis; format: ADME, organism-based; details: lung, read-out: Drug uptake
In short: (§1)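 Uninfected CD-1 mice (n=2 per compound), single oral dose 25 mg/kg as a solution in 5% DMA/65% PEG300/30% D5W. Blood taken at 30 min, 1, 3, 5 h and plasma separated by centrifugation. Lungs taken at 5 h and homogenized in ~5 volumes PBS. Levels measured by LC/MS-MS after acetonitrile/methanol protein precipitation with verapamil internal standard. AUC and Cmax calculated from mean concentrations.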

Mus musculus [5] = experiment: AUC in CD1 mouse at 25 mg/kg, po administered as single dose by LC/MS-MS analysis; format: ADME, organism-based; details: in vivo; in short: as §1
[6] = system: Mycobacterium tuberculosis; experiment: Bactericidal activity against Mycobacterium tuberculosis H37Rv ATCC 27294 after 5 days; format: functional; details: H37Rv ATCC 27294, 120 h, read-out: MBC99.9
[7] = Ratio of drug level in CD1 mouse lung to plasma at 25 mg/kg, po administered as single dose measured at 5 hrs post dose by LC/MS-MS analysis; format: ADME, organism-based
In short: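 Blood taken at 30 min, 1, 3, 5 h and plasma separated by centrifugation. Lungs taken at 5 h and homogenized in ~5 volumes PBS. Levels measured by LC/MS-MS after acetonitrile/methanol protein precipitation with verapamil internal standard. AUC and Cmax calculated from mean concentrations.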

[8] = Half life in rat liver microsomes at 1 uM preincubated for 5 mins followed by NADPH addition measure up to 45 mins by LC-MS analysis; format: ADME, microsome; details: 0.75 h
In short: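 Male rat liver microsomes, incubated 45 min at 37°C. Half-life reported as mean ± SD.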

[9] = system: Mycobacterium tuberculosis; experiment: Antimycobacterial activity against Mycobacterium tuberculosis H37Rv ATCC 27294 after 7 days by broth dilution method; format: functional; details: H37Rv ATCC 27294, 168 h
[10] = Cmax in CD1 mouse at 25 mg/kg, po administered as single dose by LC/MS-MS analysis; format: ADME, organism-based; design: dose 25 mg/kg, route oral; details: in vivo; in short: as §1
[11] = Plasma concentration in CD1 mouse at 25 mg/kg, po administered as single dose measured at 5 hrs post dose by LC/MS-MS analysis; format: ADME, organism-based; in short: as §1
[12] = system: Mycobacterium tuberculosis; experiment: Bactericidal activity against Mycobacterium tuberculosis H37Rv ATCC 27294 assessed as 1000 fold reduction in CFU after 7 days; format: functional; details: H37Rv ATCC 27294, 168 h, read-out: MBC99.9
In short: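 BCG ran 5 days at 37°C, 110 rpm; H37Rv ran 7 days at 37°C, 80 rpm. CFU counted on 7H10 agar. MBC99.9 is the 1000-fold CFU reduction versus inoculum at time zero. Average of 2 or more determinations.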

Mus musculus [13] = experiment: Toxicity in CD1 mouse at 25 mg/kg, po administered as single dose by LC/MS-MS analysis; format: organism-based; details: in vivo
In short: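 Uninfected CD-1 mice (n=2 per compound) received a single oral 25 mg/kg dose as a solution in 5% DMA/65% PEG300/30% D5W. Tail-bleed blood was taken at 30 min, 1, 3 and 5 h and spun to plasma. Lungs were taken at 5 h and homogenized in about 5 volumes of PBS. Samples were acetonitrile/methanol-precipitated with verapamil internal standard and quantified by LC-MS/MS against standard curves in drug-free CD1 plasma.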

[14] = Drug uptake in lung of Mycobacterium tuberculosis H37Rv infected BALB/c mouse at 100 mg/kg administered 6 days per week for 4 weeks via oral gavage; format: ADME, organism-based; details: in vivo, read-out: Drug uptake
Mus musculus [15] = experiment: Acute toxicity in BALB/c mouse at 100 mg/kg administered via oral gavage for 3 days measured over 7 days; format: organism-based; details: in vivo, 168 h
In short: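 BALB/c mice, 3 per group, oral gavage at 100 mg/kg in 200 μL of equal volumes PEG400 and 5% glucose. Dosed on three consecutive days, then monitored 7 days. Euthanized by CO2 and examined for gross pathological changes.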

| SMILES | HC50 at 1 h [1] [µM] | IC50 (Vero C1008) [µM] | further results |
| --- | --- | --- | --- |
| CCCCCCCCn1cc(CN2CCC3(CC2)OC(C)C(C)O3)c2ccc(OC)cc21 (configuration not stated) | 76 | 34 | selectivity ratio [2]: 49 |
| CCCCCCCCn1cc(CN2CCC3(CC2)OCCCS3)c2ccc(OC)cc21 | > 300 | 39 | LCC99.9 [3]: <18 µM; concentration at 5 h [4]: 1600 ng/g; AUC (Mus musculus [5]): 224 ng·h/mL; MBC [6]: 3.2 µM (≈ 1.42 µg/mL); Kp at 5 h [7]: 28.9; t1/2 [8]: 32.9 min; MIC50 [9]: 0.5 µM (≈ 0.222 µg/mL); MIC90 [9]: 0.8 µM (≈ 0.356 µg/mL); Cmax [10]: 60.6 ng/mL; concentration at 5 h [11]: 55.2 ng/mL; MBC [12]: 3.2 µM (≈ 1.42 µg/mL); Activity (Mus musculus [13]): Non-Toxic; ΔTm (Lipid bilayer): 4 °C |
| CCCCCCCCn1cc(CNCC2CCC3(CCCC3)O2)c2ccc(OC)cc21 (configuration not stated) |  | 21 | selectivity ratio [2]: 12 |
| CCCCCCCCn1cc(CN2CCC3(CCc4ccccc43)CC2)c2ccc(OC)cc21 | > 300 | 31 | selectivity ratio [2]: 31 |
| CCCCCCCCn1cc(CN2CCC3(CC2)OCCCO3)c2ccc(OCc3ccccc3)cc21 | > 300 | 27 |  |
| CCCCCCCCn1cc(CN2CCC3(CCN(Cc4ccccc4)CC3)CC2)c2ccc(OC)cc21 | 69 | 14 |  |
| CCCCCCCCn1cc(CN2CC(c3ccccc3)C2)c2ccc(OC)cc21 | > 300 | 44 |  |
| CCCCCCCCn1cc(CN2CCCCC2)c2ccc(C#N)cc21 |  | 22 |  |
| CCCCCCCCn1cc(CNCC2CC3CCC2C3)c2ccc(OC)cc21 (configuration not stated) | 19 | 10 |  |
| CCCCCCCCn1cc(CNC2Cc3ccccc3C2)c2ccc(OC)cc21 |  | 24 | selectivity ratio [2]: 6 |
| CCCCCCCCn1cc(CNCC2CC3CC3C2)c2ccc(OC)cc21 (configuration not stated) | 33 | 10 |  |
| COc1ccc(CCCn2cc(CN3CCC4(CC3)OCCO4)c3ccc(OC)cc32)cc1 |  | 31 |  |
| CCCCCCCCn1cc(CN2CCC3(CC2)OCCO3)c2ccc([N+](=O)[O-])cc21 | > 300 | 62 |  |
| CCCCCCCCn1cc(CN2CCC3(CC2)OCCCO3)c2ccc(C#N)cc21 | > 300 | 22 |  |
| COc1ccc2c(CN3CCCCC3)cn(CCCc3ccccc3)c2c1 |  | 43 |  |
| CCCCCCCCn1cc(CN2CCC3(CC2)OCCO3)c2ccc(C#N)cc21 | > 300 | 59 |  |
| CCCCCCCCn1cc(CN2CCC3(CC2)OCCCO3)c2ccc([N+](=O)[O-])cc21 | > 300 | 28 |  |
| COc1ccc2c(CN3CCC4(CC3)OCCCO4)cn(CCCOc3ccc(C)c(C)c3)c2c1 | > 300 |  |  |
| CCCCCCCCn1cc(CN2CCC3(CC2)OCCO3)c2ccc(OCc3ccccc3)cc21 | > 300 | 36 |  |
| CCCCCCCCn1cc(CN2CCC3(CC2)OC[C@H](C)O3)c2ccc(OC)cc21 | 51 | 34 |  |
| CCCCCCCCn1cc(CN2CCCCC2)c2ccc(OC(C)C)cc21 |  | 26 |  |
| COc1ccc2c(CN3CCC4(CC3)OCCCO4)cn(CCCOc3ccccc3)c2c1 | > 300 |  |  |
| CCCCCCCCn1cc(CN2CCCC3(CC2)OCCS3)c2ccc(OC)cc21 (configuration not stated) | > 300 | 35 |  |
| CCCCCCCCn1cc(CN2CCC3(CC2)SCCS3)c2ccc(OC)cc21 | > 300 | > 200 | MIC50 [9]: 0.7 µM (≈ 0.313 µg/mL); MIC90 [9]: 1.1 µM (≈ 0.491 µg/mL); selectivity ratio [2]: > 400; ΔTm (Lipid bilayer): 4 °C |
| CCCCCCCCn1cc(CN2CCC3(CC2)OCCCO3)c2ccc(OCCC)cc21 | 27 | 29 |  |

| SMILES | HC50 at 1 h [1] [µM] | IC50 (Vero C1008) [µM] | further results |
| --- | --- | --- | --- |
| CCCCCCCCn1cc(CN2CCC3(C=Cc4ccccc43)CC2)c2ccc(OC)cc21 | > 300 | 44 | selectivity ratio [2]: 44 |
| CCCCCCCCn1cc(CN2CCCCC2)c2ccc([N+](=O)[O-])cc21 |  | 23 |  |
| CCCCCCCCn1cc(CN2CCC3(CC2)OCCO3)c2ccc(OCCC)cc21 | 31 | 29 |  |
| CCCCCCCCn1cc(CN2CCC3(CC2)OCCCO3)c2ccc(OC)cc21 | 64 | 29 | concentration [14]: 3000 nM; LCC99 [3]: 18 µM; AUC (Mus musculus [5]): 282 ng·h/mL; MBC [6]: 3.2 µM (≈ 1.37 µg/mL); t1/2 [8]: 27.7 min; MIC50 [9]: 0.44 µM (≈ 0.189 µg/mL); MIC90 [9]: 0.76 µM (≈ 0.326 µg/mL); Cmax [10]: 64.8 ng/mL; concentration at 5 h [11]: 58.5 ng/mL; Activity (Mus musculus [15]): Non-Toxic; MBC [12]: 3.2 µM (≈ 1.37 µg/mL); Activity (Mus musculus [13]): Non-Toxic; ΔTm (Lipid bilayer): 4 °C |
| CCCCCCCCn1cc(CN2CCC3(CCO3)CC2)c2ccc(OC)cc21 | 88 | 31 | selectivity ratio [2]: 16 |
| CCCCCCCCn1ccc2cc(OCCCN3CCCCCC3)ccc21 |  | 34 | ΔTm (Lipid bilayer): 1 °C |
| COc1ccc2c(CN3CCC4(CC3)OCCCO4)cn(CCCOc3ccc(C)cc3)c2c1 | > 300 |  |  |
| COc1ccc2c(CN3CCC4(CC3)OCCCO4)cn(CCCOCc3ccccc3)c2c1 |  | 54 |  |
| CCCCCCCCn1cc(CNC2CCC3(CC2)OCCO3)c2ccc(OC)cc21 | 207 | 22 |  |
| CCCCCCCCn1cc(CN2CCC3(CC2)OC[C@@H](C)O3)c2ccc(OC)cc21 | 75 | 37 |  |
| CCCCCCCCn1cc(CN2[C@H]3CCC[C@@H]2CCC3)c2ccc(OC)cc21 | 109 | 31 | selectivity ratio [2]: 8 |
| CCCCCCCCn1ccc2ccc(OCCCN3CCCCCC3)cc21 |  | 33 |  |
| COc1ccc(OCCCn2cc(CN3CCC4(CC3)OCCCO4)c3ccc(OC)cc32)cc1 | > 300 | 46 |  |
| CCCCCCCCn1cc(CN2CCCC3(CC2)OCCCS3)c2ccc(OC)cc21 (configuration not stated) | 132 | 34 |  |
| CCCCCCCCn1cc(CN2CCC3(CC2)OCCS3)c2ccc(OC)cc21 | > 300 | 64 | MIC50 [9]: 0.6 µM (≈ 0.258 µg/mL); MIC90 [9]: 0.95 µM (≈ 0.409 µg/mL); ΔTm (Lipid bilayer): 4 °C |
| CCCCCCCCn1cc(CNCC2CCC3CC3C2)c2ccc(OC)cc21 (configuration not stated) |  | 20 | selectivity ratio [2]: 13 |
| COc1ccc2c(CN3CCC4(CC3)OCCCO4)cn(CCCCc3ccccc3)c2c1 | > 300 | 21 |  |
| CCCCCCCCn1cc(CN2CCC3(CC2)OCCCO3)c2ccc(OC(C)C)cc21 | 29 | 20 |  |
| CCCCCCCCn1cc(CN2CCC3(CC2)OCCO3)c2ccc(OC(C)C)cc21 | 56 | 41 |  |
| CCCCCCCCn1cc(CN2CCOC3(CCCOC3)C2)c2ccc(OC)cc21 (configuration not stated) | > 300 | > 500 | selectivity ratio [2]: > 278 |
| CCCCCCCCn1cc(CN2CCC3(CC2)OCCCO3)c2cccc([N+](=O)[O-])c21 | > 300 | 49 |  |
| COc1ccc2c(CN3CCC4(CC3)OCCCO4)cn(CCCOc3ccc(F)cc3)c2c1 | > 300 |  |  |
| COc1ccc2c(CN3CCC4(CC3)OCCO4)cn(CCCc3ccccc3)c2c1 |  | 35 |  |
| CCCCCCCCn1cc(CN2CCC3(CC2)SCCCS3)c2ccc(OC)cc21 | > 300 | 152 | MIC50 [9]: 0.5 µM (≈ 0.23 µg/mL); MIC90 [9]: 0.78 µM (≈ 0.359 µg/mL) |
